Assays:
[1] = Drug level in human liver cytosol assessed as SULT1A1 copy number-1-mediated compound formation treated with 4-OH-TOR by HPLC analysis; format: ADME, tissue-based
Summary of the method: (§1)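 Liver cytosols from individual donors (100 µg protein) with 100 µM 4-OH-TOR, 20 µM [35S]PAPS, 50 mM potassium phosphate pH 6.2, 15 min at 37 °C. Sulfate measured by C18 radio-HPLC. SULT1A1 copy number by TaqMan qPCR against RNaseP, quadruplicate samples. Genotype–activity relation analysed by ANOVA. Triplicate incubations.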

[2] = Drug level in human liver cytosol assessed as SULT1A1 3'UTR ACG/ACG copy number-3-mediated compound formation treated with 4-OH-toremifene by HPLC analysis; format: ADME, tissue-based; summary of the method: as §1
[3] = Drug level in human liver cytosol assessed as SULT1A1 3'UTR ACG/GTA copy number-3-mediated compound formation treated with 4-OH-toremifene by HPLC analysis; format: ADME, tissue-based; summary of the method: as §1
[4] = Drug level in human liver cytosol assessed as SULT1A1 3'UTR GTA/GTA copy number-2-mediated compound formation treated with 4-OH-toremifene by HPLC analysis; format: ADME, tissue-based; summary of the method: as §1
[5] = Drug level in human liver cytosol assessed as SULT1A1 3'UTR ACG/GTA copy number-2-mediated compound formation treated with 4-OH-toremifene by HPLC analysis; format: ADME, tissue-based; summary of the method: as §1
[6] = Retention time of the compound; format: physicochemical
Summary of the method: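 Symmetry C18 column (4.6 × 150 mm) run at 1.0 mL/min. Gradient: 2 mM TBAHS with 30% acetonitrile for 35 min, 45% acetonitrile for 15 min, then 30% for 20 min. 100 µl injection, flow scintillation detection.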

[7] = Drug level in human liver cytosol assessed as SULT1A1 3'UTR ACG/ACG copy number-2-mediated compound formation treated with 4-OH-toremifene by HPLC analysis; format: ADME, tissue-based; summary of the method: as §1
[8] = Drug level in human liver cytosol assessed as SULT1A1*1/2 single nucleotide polymorphism-mediated compound formation treated with 4-OH-TOR by HPLC analysis; format: ADME, tissue-based; summary of the method: as §1
[9] = Drug level in human liver cytosol assessed as SULT1A1 copy number-3--mediated compound formation treated with 4-OH-TOR by HPLC analysis; format: ADME, tissue-based; summary of the method: as §1
[10] = Drug level in human liver cytosol assessed as SULT1A1 copy number-2--mediated compound formation treated with 4-OH-TOR by HPLC analysis; format: ADME, tissue-based; summary of the method: as §1
[11] = Drug metabolism in human liver cytosol assessed as SULT1A1 3'UTR ACG/ACG copy number-2 -mediated 4-(4-chloro-1-(4-(2-(dimethylamino)ethoxy)phenyl)-2-phenylbut-1-enyl)phenyl hydrogen sulfate formation by HPLC analysis; format: ADME, tissue-based; summary of the method: as §1
Liver cytosol [12] = experiment: Drug metabolism in human liver cytosol assessed as 4-(4-chloro-1-(4-(2-(dimethylamino)ethoxy)phenyl)-2-phenylbut-1-enyl)phenyl hydrogen sulfate formation after 15 mins by Michaelis-Menten equation in presence of 20 uM PAPS; format: ADME; settings: 0.25 h, read-out: Km(app)
Summary of the method: (§2)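 Human liver cytosol (protein by Bradford) incubated with 4-OH-TOR (0.1–30 µM for kinetics), 20 µM [35S]PAPS, 50 mM potassium phosphate pH 6.2, final DMSO <0.1%, 15 min at 37 °C. Stopped with acetonitrile:acetic acid (96:4). Sulfate measured by radio-HPLC, background taken from a substrate-free vehicle control. Triplicate incubations.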

[13] = Drug metabolism in human liver cytosol assessed as SULT1A1 copy number-1-mediated 4-(4-chloro-1-(4-(2-(dimethylamino)ethoxy)phenyl)-2-phenylbut-1-enyl)phenyl hydrogen sulfate formation by HPLC analysis; format: ADME, tissue-based; summary of the method: as §1
[14] = Drug metabolism in human liver cytosol assessed as SULT1A1 copy number-3-mediated 4-(4-chloro-1-(4-(2-(dimethylamino)ethoxy)phenyl)-2-phenylbut-1-enyl)phenyl hydrogen sulfate formation by HPLC analysis; format: ADME, tissue-based; summary of the method: as §1
Liver cytosol [15] = experiment: Drug metabolism in human liver cytosol assessed as 4-(4-chloro-1-(4-(2-(dimethylamino)ethoxy)phenyl)-2-phenylbut-1-enyl)phenyl hydrogen sulfate formation measured per mg of protein treated with 0.1 to 30 after 15 mins by HPLC analysis; format: ADME, tissue-based; settings: 0.25 h; summary of the method: as §2
Liver cytosol [16] = experiment: Drug metabolism in human liver cytosol assessed as 4-(4-chloro-1-(4-(2-(dimethylamino)ethoxy)phenyl)-2-phenylbut-1-enyl)phenyl hydrogen sulfate formation measured per mg of protein after 15 mins by Michaelis-Menten equation in presence of 20 uM PAPS; format: ADME; settings: 0.25 h; summary of the method: as §2
[17] = Drug metabolism in human liver cytosol assessed as SULT1A1*1/2 single nucleotide polymorphism-mediated 4-(4-chloro-1-(4-(2-(dimethylamino)ethoxy)phenyl)-2-phenylbut-1-enyl)phenyl hydrogen sulfate formation by HPLC analysis; format: ADME, tissue-based; summary of the method: as §1
[18] = Drug metabolism in human liver cytosol assessed as SULT1A1 3'UTR GTA/GTA copy number-2-mediated 4-(4-chloro-1-(4-(2-(dimethylamino)ethoxy)phenyl)-2-phenylbut-1-enyl)phenyl hydrogen sulfate formation by HPLC analysis; format: ADME, tissue-based; summary of the method: as §1
[19] = Drug metabolism in human liver cytosol assessed as SULT1A1 3'UTR ACG/GTA copy number-3-mediated 4-(4-chloro-1-(4-(2-(dimethylamino)ethoxy)phenyl)-2-phenylbut-1-enyl)phenyl hydrogen sulfate formation by HPLC analysis; format: ADME, tissue-based; summary of the method: as §1
[20] = Drug metabolism in human liver cytosol assessed as SULT1A1 3'UTR ACG/GTA copy number-2-mediated 4-(4-chloro-1-(4-(2-(dimethylamino)ethoxy)phenyl)-2-phenylbut-1-enyl)phenyl hydrogen sulfate formation by HPLC analysis; format: ADME, tissue-based; summary of the method: as §1
Liver cytosol [21] = experiment: Drug metabolism in human liver cytosol assessed as 4-(4-chloro-1-(4-(2-(dimethylamino)ethoxy)phenyl)-2-phenylbut-1-enyl)phenyl hydrogen sulfate formation after 15 mins by HPLC analysis in presence of 20 uM PAPS and 0.1 to 10 uM SULT1A1 inhibitor DCNP; format: ADME; settings: 0.25 h
Summary of the method: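 Pooled human liver cytosol sulfating 4-OH-TOR with 20 µM PAPS, pH 6.2, plus 0.1–10 µM (final) ethanol-dissolved inhibitor. After 15 min the reaction was stopped with acetonitrile:acetic acid (96:4) and sulfate quantified by radio-HPLC. IC50 calculated. Three separate determinations.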

[22] = Drug metabolism in human liver cytosol assessed as SULT1A1 3'UTR ACG/ACG copy number-3-mediated 4-(4-chloro-1-(4-(2-(dimethylamino)ethoxy)phenyl)-2-phenylbut-1-enyl)phenyl hydrogen sulfate formation by HPLC analysis; format: ADME, tissue-based; summary of the method: as §1
[23] = Drug metabolism in human liver cytosol assessed as SULT1A1 copy number-2-mediated 4-(4-chloro-1-(4-(2-(dimethylamino)ethoxy)phenyl)-2-phenylbut-1-enyl)phenyl hydrogen sulfate formation by HPLC analysis; format: ADME, tissue-based; summary of the method: as §1

Q: With `CN(C)CCOc1ccc(/C(=C(/CCCl)c2ccccc2)c2ccc(OS(=O)(=O)O)cc2)cc1` as the compound, how does the Drug metabolism [1] read?
A: metabolite_detected

Q: What about the Drug metabolism [2] of the same compound?
A: metabolite_detected

Q: What about the Drug metabolism [3] of the same compound?
A: metabolite_detected

Q: And the Drug metabolism [4]?
A: metabolite_detected

Q: And the Drug metabolism [5]?
A: metabolite_detected

Q: And the Retention_time [6]?
A: 12.1 min

Q: What about the Drug metabolism [7] of the same compound?
A: metabolite_detected

Q: What about the Drug metabolism [8] of the same compound?
A: metabolite_detected

Q: What about the Drug metabolism [9] of the same compound?
A: metabolite_detected

Q: And the Drug metabolism [10]?
A: metabolite_detected

Q: With `CN(C)CCOc1ccc(/C(=C(/CCCl)c2ccccc2)c2ccc(O)cc2)cc1` [4-HYDROXYTORMIFENE] as the compound, how does the Drug metabolism [11] read?
A: metabolite_detected

Q: What about the Km (Liver cytosol [12]) of the same compound?
A: 3.5 µM

Q: And the Drug metabolism [13]?
A: metabolite_detected

Q: And the Drug metabolism [14]?
A: metabolite_detected

Q: What about the Drug metabolism (Liver cytosol [15]) of the same compound?
A: 0.0003 nmol/min

Q: And the Vmax (Liver cytosol [16])?
A: 1.4 nmol/min/mg

Q: What about the Drug metabolism [17] of the same compound?
A: metabolite_detected

Q: And the Drug metabolism [18]?
A: metabolite_detected

Q: What about the Drug metabolism [19] of the same compound?
A: metabolite_detected

Q: What about the Drug metabolism [20] of the same compound?
A: metabolite_detected

Q: And the Retention_time [6]?
A: 45.2 min

Q: And the Drug metabolism (Liver cytosol [21])?
A: metabolite_not_detected

Q: What about the Drug metabolism [22] of the same compound?
A: metabolite_detected

Q: And the Drug metabolism [23]?
A: metabolite_detected

— ChEMBL document CHEMBL3525912, “Sulfation of 4-hydroxy toremifene: individual variability, isoform specificity, and contribution to toremifene pharmacogenomics” (Drug Metab Dispos, 2012)
